Assay results pooled from the literature.
Target: Rho-associated protein kinase 1 (ROCK1, Homo sapiens, UniProt Q13464)

O=C(c1ccc(Nc2ncc(Cl)c(-c3ccc(Cl)s3)n2)cc1)N1CCC(N2CCCC2)CC1 — remaining binding (binding; competition with immobilised ligand; 1 µM): 4.9%
COc1cnc(Nc2cccc(S(N)(=O)=O)c2)nc1N1CCN(c2ccccc2)CC1 — remaining binding (binding; competition with immobilised ligand; 1 µM): 78%
CS(=O)(=O)N1CCCC(NC(=O)[C@H](CCC2CCCCC2)NC(=O)c2ccc(CNC(=O)c3cnc4ccccn34)cc2)C1 (stereo partly shown) — remaining binding (cell-free assay; competition with immobilised ligand; 0.1 µM): 100%
c1cnn2ncc(-c3ccnc(N4CCC45COC5)n3)c2c1 — remaining binding (binding; 1 µM): 77%
C=CC(=O)N1CCC(C(=O)NCC(=O)N2CCN(c3nc(-c4cnc(N)nc4C(F)F)nc(N4CCOCC4)n3)CC2)CC1 — remaining binding (binding; competition with immobilised ligand; 1 µM): 100%
C[C@H]1CCN(c2nccc(-c3cnn4ncccc34)n2)C1 — remaining binding (binding; 1 µM): 81%
O=C(Nc1c[nH]nc1C(=O)NC1CCNCC1)c1cc(F)cc(F)c1 — remaining binding (binding; competition with immobilised ligand; 1 µM): 98%
CO[C@H]1CC[C@H](CNc2ccc(S(=O)(=O)NC(=O)c3ccc(N4CCN(CC5=C(c6ccc(Cl)cc6)CC(C)(C)CC5)CC4)cc3Oc3cnc4[nH]ccc4c3)cc2[N+](=O)[O-])CC1 — remaining binding (cell-free assay; competition with immobilised ligand; 1 µM): 70%
c1cncc(-c2cccc(Nc3nccc(NC4CCCCC4)n3)c2)c1 — remaining binding (binding; competition with immobilised ligand; 10 µM): 10%
C[C@@H](c1ccc(-n2cnc3c(N)ncnc32)cc1)N1CCc2nn(C)c(Cc3ccccc3)c2C1=O — remaining binding (binding; competition with immobilised ligand; 0.1 µM): 85%
CCCOc1ccc([C@H]2[C@H](C(=O)O)[C@@H](c3ccc4c(c3)OCO4)CN2CC(=O)Nc2c(CC)cccc2CC)cc1 — remaining binding (cell-free assay; competition with immobilised ligand; 1 µM): 65%
O=C(NCCCN1CCOCC1)c1ccc(Nc2ncc(Cl)c(-c3ccc(Cl)s3)n2)cc1 — remaining binding (binding; competition with immobilised ligand; 1 µM): 90%
C[C@H](c1ccc(F)cc1)N(Cc1cccc(C(=O)O)c1)C(=O)c1cnc2ccccc2c1 — remaining binding (cell-free assay; competition with immobilised ligand; 1 µM): 100%
CN(c1nccc(-c2cnn3ncccc23)n1)C1CC1 — remaining binding (binding; 1 µM): 100%
O=C(c1ccc(Nc2ncc(Cl)c(-c3cc4ccccc4s3)n2)cc1)N1CCC(N2CCCC2)CC1 — remaining binding (binding; competition with immobilised ligand; 1 µM): 4.5%
COc1ccnn2ncc(-c3ccnc(N(C)C)n3)c12 — remaining binding (binding; 1 µM): 93%
Cc1c(NC(=O)c2cc(C(N)=O)nc3cc(F)ccc23)c(C(F)(F)F)nn1Cc1ccc(C#N)cc1 — remaining binding (cell-free assay; competition with immobilised ligand; 1 µM): 97%
CN(C)c1ncc(F)c(-c2cnn3ncccc23)n1 — remaining binding (binding; 1 µM): 100%
N#Cc1ccc(Nc2ccc3[nH]c(=O)[nH]c3c2)c(Cl)c1 — remaining binding (cell-free assay; competition with immobilised ligand; 1 µM): 100%
COc1ncc2cc3ccccc3nc2c1C#N — remaining binding (cell-free assay; competition with immobilised ligand; 5 µM): 84%
Cc1c(C(=O)O)cc(-c2ccc(C3CCNCC3)cc2)c2ccc(-c3ccc(C(F)(F)F)cc3)cc12 — remaining binding (binding; competition with immobilised ligand; 1 µM): 100%
N[C@H]1CCN(c2nccc(-c3cnn4ncccc34)n2)C1 — remaining binding (binding; 1 µM): 73%
